The source of these data is ChEMBL document CHEMBL1681660, “6-amino-4-(pyrimidin-4-yl)pyridones: novel glycogen synthase kinase-3β inhibitors” (Bioorg Med Chem Lett, 2011).

A short description of series [1]: Ratio of drug level in brain to plasma in Sprague-Dawley rat at 5 mg/kg, sc after 1 hr. The format is ADME, organism-based. On the set-up: dose 5 mg/kg, route subcutaneous. The conditions noted are these: brain and plasma, read-out: BPR. The method in brief: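 Male Sprague–Dawley rats (n = 3 per time point) received 5 mg/kg subcutaneously. Plasma (cardiac puncture after CO2 euthanasia), brain and CSF were collected at 0.5, 1, 2 and 4 h. Drug levels were measured by LC/MS/MS. Ratio is taken from the average brain and plasma concentrations at 1 h.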

For another series, the system named is MDR. In words: Permeability from apical to basolateral side of MDCK cells over expressing MDR. The conditions noted are these: dog, MDCK-MDR1.

With `COc1ccccc1CCNc1cc(-c2ccncn2)cc(=O)n1C`, the Kp at 1 h in series [1] turned out to be 0.35.
Turning to `Cn1c(N2CCC(O)(c3ccccc3)CC2)cc(-c2ccncn2)cc1=O`, the Kp at 1 h in series [1] stood at 0.96.
On the same count and under the same terms, the figure for `COc1ccccc1[C@H]1CN(c2cc(-c3ccncn3)cc(=O)n2C)CCO1` is 1.86.
Molecule `Cc1cc(-c2cc(-c3ccccc3)nc(=O)[nH]2)ccc1O` displayed a Papp (apical to basal) in the series with MDR of 13.9 ×10⁻⁶ cm/s.
